The source of these data is ChEMBL document CHEMBL1151817, “Steroids from an Australian sponge Psammoclema sp” (J Nat Prod, 2009).

Structures are written as SMILES. Active and inactive are the calls of the source. The calls are words filed in the database; no cut-off is given here.

Usually IC50 stands for the concentration that gives 50% inhibition. A higher IC50 goes with weaker potency in that assay. By GI50 is commonly meant the concentration at which growth is held to half of that of the control. Lower therefore signals more potent growth inhibition.

Target in one test: not listed separately
In words: (§1) Inhibition of dynamin 1 GTPase activity in sheep brain peripheral membrane by microplate spectrophotometry.
Settings: not given
Type of test: cell membranes, Ovis aries. The gist of the method:
(§2)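 Sheep brain dynamin I, affinity-purified on GST-Amph2-SH3, used at 20 nM. Sample preincubated 12 min at 37 °C with 0.3 mM GTP in Tris pH 7.5 buffer containing Mg2+, Tween 80 and protease inhibitors. Enzyme then added; 30 min at 37 °C with shaking; phosphatidylserine liposome stimulation. Stopped with EDTA; malachite green phosphate readout at 650 nm against phosphate standard curve.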
In turn, `C=C(C)C(CC)CCC(C)C1C(O)CC2C3CCC4CC(O)CCC4(C)C3CC(O)C21C` (stereo not given) showed an IC50 greater than 300 µM.

For a further test, the species on record is Ovis aries. The description is as §1. Type of test: cell membranes.
Settings: not given
The gist of the method: as §2
On to `C=C(CCC(C)C1C(O)CC2C3CCC4CC(O)CCC4(C)C3CC(O)C21C)C(C)C` (stereo not given), for which the result was inactive.
Take `CC(C)CCCC(C)C1C(O)CC2C3CCC4CC(O)CCC4(C)C3CC(O)C21C` (stereo not given): the result was inactive.
On the same count and under the same terms, the value for `CC(C)C(C)/C=C/C(C)C1C(O)CC2C3CCC4CC(O)CCC4(C)C3CC(O)C21C` (stereo not given) was “inactive”.

The test system of a further test is HT-29. The test can be described thus: Cytotoxicity against human HT-29 cells after 72 hrs by MTT assay. In kind it is functional. Conditions: HT-29, 72 h. An outline of the steps:
(§3)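 ATCC lines grown in DMEM with 10% FBS, glutamine, antibiotics, 37 °C, 5% CO2; 2000–3000 cells/well plated, compound added 24 h later during log growth. Eight concentrations, 0.25–50 μM (from 20 mM DMSO stock), 72 h exposure; MTT absorbance at 540 nm. GI50 = concentration giving 50% growth inhibition versus untreated cells; duplicate wells, two separate experiments.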
On to `C=C(C)C(CC)CCC(C)C1C(O)CC2C3CCC4CC(O)CCC4(C)C3CC(O)C21C` (stereo not given), for which the 50% growth inhibitory concentration (GI50) is 7.1 µM. This lies in the single-digit micromolar range.
For `C=C(CCC(C)C1C(O)CC2C3CCC4CC(O)CCC4(C)C3CC(O)C21C)C(C)C` (stereo not given), the 50% growth inhibitory concentration (GI50) came to 18 µM.
The same measure, in the same setting: the result for `CC(C)CCCC(C)C1C(O)CC2C3CCC4CC(O)CCC4(C)C3CC(O)C21C` (stereo not given) reads 5 µM; that for `CC(C)C(C)/C=C/C(C)C1C(O)CC2C3CCC4CC(O)CCC4(C)C3CC(O)C21C` (stereo not given), 7 µM.

Another test has as its system MCF7. In words: Cytotoxicity against human MCF7 cells after 72 hrs by MTT assay. Type of test: functional. The settings on record: MCF7, 72 h. An outline of the steps:
as §3
A general note: Tetrazolium dyes change colour on reduction, which living cells bring about.
With `C=C(C)C(CC)CCC(C)C1C(O)CC2C3CCC4CC(O)CCC4(C)C3CC(O)C21C` (stereo not given), the GI50 was found to be 10 µM.
The same measure, in the same setting: the value for `C=C(CCC(C)C1C(O)CC2C3CCC4CC(O)CCC4(C)C3CC(O)C21C)C(C)C` (stereo not given) was 18 µM; that for `CC(C)CCCC(C)C1C(O)CC2C3CCC4CC(O)CCC4(C)C3CC(O)C21C` (stereo not given) was 5.5 µM.
On to `CC(C)C(C)/C=C/C(C)C1C(O)CC2C3CCC4CC(O)CCC4(C)C3CC(O)C21C` (stereo not given), for which the 50% growth inhibitory concentration (GI50) amounted to 17 µM.

A further test has as its system A2780. In words: Cytotoxicity against human A2780 cells after 72 hrs by MTT assay. The settings on record: A2780, 72 h. Type of test: functional. An outline of the steps:
as §3
The compound `C=C(C)C(CC)CCC(C)C1C(O)CC2C3CCC4CC(O)CCC4(C)C3CC(O)C21C` (stereo not given) returned a 50% growth inhibitory concentration (GI50) of 11 µM. This counts as double-digit micromolar.
With `C=C(CCC(C)C1C(O)CC2C3CCC4CC(O)CCC4(C)C3CC(O)C21C)C(C)C` (stereo not given), it took 19 µM to inhibit growth by half (GI50).
`CC(C)CCCC(C)C1C(O)CC2C3CCC4CC(O)CCC4(C)C3CC(O)C21C` (stereo not given): the concentration for 50% growth inhibition (GI50) came to 5.4 µM.
Compound `CC(C)C(C)/C=C/C(C)C1C(O)CC2C3CCC4CC(O)CCC4(C)C3CC(O)C21C` (stereo not given) registered a GI50 of 10 µM.

In the next test the test system is DU-145. In words: Cytotoxicity against human DU145 cells after 72 hrs by MTT assay. In kind it is functional. The settings on record: DU-145, 72 h. The gist of the method: as §3
Regarding `C=C(C)C(CC)CCC(C)C1C(O)CC2C3CCC4CC(O)CCC4(C)C3CC(O)C21C` (stereo not given), the GI50 was determined as 13 µM. This counts as double-digit micromolar.
Take `C=C(CCC(C)C1C(O)CC2C3CCC4CC(O)CCC4(C)C3CC(O)C21C)C(C)C` (stereo not given): the 50% growth inhibitory concentration (GI50) was determined as 27 µM.
`CC(C)CCCC(C)C1C(O)CC2C3CCC4CC(O)CCC4(C)C3CC(O)C21C` (stereo not given) came in with a concentration for 50% growth inhibition (GI50) of 6.7 µM.
Compound `CC(C)C(C)/C=C/C(C)C1C(O)CC2C3CCC4CC(O)CCC4(C)C3CC(O)C21C` (stereo not given) came in with a GI50 of 27 µM.
